PMC3206322 (ACS chemical neuroscience, 2011)
Several values for one entry are separate records, joined by “and”; a condition that tells them apart may be missing. Equal entries are not always repeated.

Tests used:
Assay type in all cases: cell-based
[1] = molecular target: T1, GluA2Qflip AMPA receptor (Homo sapiens, UniProt P42262); assay: Laser-pulse photolysis rate measurement of channel opening; details: for Mechanism of inhibition: inhibited both kop and kcl
Procedure, shortened: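 Transfected HEK-293S cells expressing GluA2Qflip were whole-cell clamped at −60 mV, pH 7.4, 22 °C. After 6 s preincubation with inhibitor, caged glutamate was photolysed by a 355 nm laser pulse of 200–800 μJ, with released glutamate calibrated against free glutamate in the same cell. The kcl term was taken from kobs at 100 μM glutamate over a range of inhibitor concentrations (eq 4), and kop at 350 μM (eq 5).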

[2] = molecular target: T1, GluA2Qflip AMPA receptor; assay: Laser-pulse photolysis amplitude measurement of whole-cell current
Procedure, shortened: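 HEK-293S cells in DMEM/10% FBS at 37 °C, 5% CO2, were transiently transfected with GluA2Qflip by calcium phosphate, with GFP and large T-antigen plasmids, and used at 48 h. Whole-cell recording at −60 mV, pH 7.4, 22 °C in HEPES/NaCl buffer. Caged glutamate was photolysed by a 355 nm pulse after 6 s inhibitor preincubation. The A/AI ratio versus inhibitor concentration was fitted by eq 6.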

[3] = molecular target: T1, GluA2Qflip AMPA receptor; assay: Solution-flow amplitude measurement of whole-cell current; details: Ki (closed-channel), solution-flow technique, GluA2Qflip in HEK-293 cells; 100 μM glutamate; amplitude A/AI, eq 6
[4] = Ki (100 μM glu), amplitude measurement, laser-pulse photolysis, GluA2Qflip in HEK-293 cells, 100 μM glutamate, closed-channel state

T1 sequence (P42262 25-883 isoform P42262-2 limits assumed): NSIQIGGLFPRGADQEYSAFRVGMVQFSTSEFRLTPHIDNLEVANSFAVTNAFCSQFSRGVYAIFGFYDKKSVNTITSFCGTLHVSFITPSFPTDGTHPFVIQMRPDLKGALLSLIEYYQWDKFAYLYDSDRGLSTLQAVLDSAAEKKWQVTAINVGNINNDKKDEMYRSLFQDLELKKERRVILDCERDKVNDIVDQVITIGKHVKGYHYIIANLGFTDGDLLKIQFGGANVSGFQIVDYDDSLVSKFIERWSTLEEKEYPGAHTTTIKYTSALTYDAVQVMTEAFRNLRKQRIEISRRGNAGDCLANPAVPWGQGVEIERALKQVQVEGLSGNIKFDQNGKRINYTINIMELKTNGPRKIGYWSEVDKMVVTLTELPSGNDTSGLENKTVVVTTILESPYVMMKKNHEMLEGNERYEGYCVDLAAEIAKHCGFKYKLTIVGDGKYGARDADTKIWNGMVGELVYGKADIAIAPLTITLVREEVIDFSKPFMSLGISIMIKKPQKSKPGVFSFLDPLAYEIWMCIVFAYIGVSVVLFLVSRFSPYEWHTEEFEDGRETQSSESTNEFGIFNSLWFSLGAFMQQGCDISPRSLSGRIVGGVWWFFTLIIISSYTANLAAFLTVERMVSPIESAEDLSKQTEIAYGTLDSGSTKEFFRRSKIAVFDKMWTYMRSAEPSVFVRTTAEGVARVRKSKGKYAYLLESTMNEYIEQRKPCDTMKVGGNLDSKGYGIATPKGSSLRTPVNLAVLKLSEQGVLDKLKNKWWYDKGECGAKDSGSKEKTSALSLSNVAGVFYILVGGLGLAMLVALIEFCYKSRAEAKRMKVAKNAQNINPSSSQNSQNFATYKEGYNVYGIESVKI

`Nc1ccc(C2=NNC(=O)Cc3cc4c(cc32)OCO4)cc1` [BDZ-2, 1-(4-aminophenyl)-3,5-dihydro-7,8-methylenedioxy-4H-2,3-benzodiazepin-4-one] was tested, and the Ki [1] was 48 µM and 194 µM, the Mechanism of inhibition [1] was “noncompetitive” and the Ki [2] was 23 to 25 µM. It also gave a Ki [2, 4] of 25 ± 1 µM and a Ki [3] of 25 ± 1 µM.
For `CC1=NN=C(c2ccc(N)cc2)c2cc3c(cc2C1)OCO3` [GYKI 52466, 1-(4-aminophenyl)-4-methyl-7,8-methylenedioxy-5H-2,3-benzodiazepine], the Ki [1] was 61 µM and 128 µM, the Mechanism of inhibition [1] was “noncompetitive” and the Ki [2] was 14 to 16 µM. For the same compound, the Ki [2, 4] was 15 ± 1 µM and the Ki [3] was 14 ± 1 µM.
